Active and inactive are the calls of the source. The rule behind the calls is not given here.
Legend:
[1] = biological target: T1, Nitric oxide synthase 3 (Homo sapiens, UniProt P29474); experiment: Inhibition of human recombinant eNOS expressed in baculovirus infected insect Sf9 cells assessed as conversion of [3H]L-arginine to [3H]L-citrulline incubated for 15 mins prior to substrate addition measured after 45 mins by liquid scintillation counting
T1 sequence (P29474 whole entry): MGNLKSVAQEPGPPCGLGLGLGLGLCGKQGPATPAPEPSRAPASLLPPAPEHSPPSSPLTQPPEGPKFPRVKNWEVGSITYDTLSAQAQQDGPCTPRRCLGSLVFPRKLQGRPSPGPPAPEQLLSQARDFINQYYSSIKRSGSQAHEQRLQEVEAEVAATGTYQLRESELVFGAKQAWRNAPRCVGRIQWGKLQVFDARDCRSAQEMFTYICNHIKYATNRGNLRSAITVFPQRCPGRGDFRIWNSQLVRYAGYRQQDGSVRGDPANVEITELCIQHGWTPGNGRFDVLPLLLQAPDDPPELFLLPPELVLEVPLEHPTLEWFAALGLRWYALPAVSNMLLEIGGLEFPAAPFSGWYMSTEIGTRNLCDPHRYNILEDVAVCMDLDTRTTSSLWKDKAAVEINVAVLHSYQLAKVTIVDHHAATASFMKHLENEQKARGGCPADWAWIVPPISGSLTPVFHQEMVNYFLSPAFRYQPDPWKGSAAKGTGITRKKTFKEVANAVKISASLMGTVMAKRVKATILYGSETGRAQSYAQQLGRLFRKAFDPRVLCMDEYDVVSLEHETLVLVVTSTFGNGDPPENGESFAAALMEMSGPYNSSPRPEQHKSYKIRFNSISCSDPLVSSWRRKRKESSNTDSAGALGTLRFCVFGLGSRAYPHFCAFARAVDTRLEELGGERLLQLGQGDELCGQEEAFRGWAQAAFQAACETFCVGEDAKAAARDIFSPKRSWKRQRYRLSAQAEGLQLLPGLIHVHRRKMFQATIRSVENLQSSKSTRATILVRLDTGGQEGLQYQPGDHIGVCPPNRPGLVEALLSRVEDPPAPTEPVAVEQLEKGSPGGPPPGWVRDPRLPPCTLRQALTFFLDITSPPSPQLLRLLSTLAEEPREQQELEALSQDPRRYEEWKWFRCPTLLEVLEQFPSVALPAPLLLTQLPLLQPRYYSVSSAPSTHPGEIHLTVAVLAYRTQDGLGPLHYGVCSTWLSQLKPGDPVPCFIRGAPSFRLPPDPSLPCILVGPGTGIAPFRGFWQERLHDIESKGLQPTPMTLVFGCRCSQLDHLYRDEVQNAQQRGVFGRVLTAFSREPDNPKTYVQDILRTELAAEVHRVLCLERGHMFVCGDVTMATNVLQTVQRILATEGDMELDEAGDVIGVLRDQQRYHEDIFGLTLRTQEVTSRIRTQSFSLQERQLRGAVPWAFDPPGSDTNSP

[2] = biological target: Nitric oxide synthase, inducible (Homo sapiens, UniProt P35228); experiment: Inhibition of human recombinant iNOS expressed in baculovirus infected insect Sf9 cells assessed as conversion of [3H]L-arginine to [3H]L-citrulline incubated for 15 mins prior to substrate addition measured after 45 mins by liquid scintillation counting
Chain of Nitric oxide synthase, inducible (Homo sapiens, UniProt P35228) (P35228 whole entry): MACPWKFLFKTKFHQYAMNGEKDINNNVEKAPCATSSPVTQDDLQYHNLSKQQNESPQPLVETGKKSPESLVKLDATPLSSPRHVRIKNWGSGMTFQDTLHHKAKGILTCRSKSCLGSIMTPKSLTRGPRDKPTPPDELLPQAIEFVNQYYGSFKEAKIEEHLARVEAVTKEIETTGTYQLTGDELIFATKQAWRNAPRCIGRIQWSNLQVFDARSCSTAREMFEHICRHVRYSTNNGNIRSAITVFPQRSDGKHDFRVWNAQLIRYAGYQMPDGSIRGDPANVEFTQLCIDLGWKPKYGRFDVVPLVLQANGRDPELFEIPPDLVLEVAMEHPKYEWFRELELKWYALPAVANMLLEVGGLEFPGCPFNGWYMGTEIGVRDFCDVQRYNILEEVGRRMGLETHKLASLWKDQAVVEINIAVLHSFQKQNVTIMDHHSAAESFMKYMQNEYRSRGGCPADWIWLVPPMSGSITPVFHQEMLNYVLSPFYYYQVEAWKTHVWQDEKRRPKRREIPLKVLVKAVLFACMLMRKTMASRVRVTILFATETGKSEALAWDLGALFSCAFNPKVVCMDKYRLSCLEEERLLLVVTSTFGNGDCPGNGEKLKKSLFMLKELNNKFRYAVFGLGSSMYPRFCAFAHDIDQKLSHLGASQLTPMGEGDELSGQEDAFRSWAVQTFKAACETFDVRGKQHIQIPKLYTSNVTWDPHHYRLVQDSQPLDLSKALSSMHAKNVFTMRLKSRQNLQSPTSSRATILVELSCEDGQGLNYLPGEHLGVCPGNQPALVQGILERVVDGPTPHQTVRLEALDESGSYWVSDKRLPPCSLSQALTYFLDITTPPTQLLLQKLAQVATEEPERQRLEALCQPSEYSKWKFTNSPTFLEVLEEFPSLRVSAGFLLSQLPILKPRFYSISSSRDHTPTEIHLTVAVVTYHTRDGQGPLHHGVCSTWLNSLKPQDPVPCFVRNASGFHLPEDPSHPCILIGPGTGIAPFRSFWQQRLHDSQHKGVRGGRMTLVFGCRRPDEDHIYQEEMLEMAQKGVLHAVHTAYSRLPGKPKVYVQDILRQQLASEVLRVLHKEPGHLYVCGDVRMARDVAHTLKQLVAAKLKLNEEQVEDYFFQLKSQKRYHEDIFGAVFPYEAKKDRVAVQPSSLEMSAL

[3] = biological target: Nitric oxide synthase 1 (Homo sapiens, UniProt P29475); experiment: Inhibition of human recombinant nNOS expressed in baculovirus infected insect Sf9 cells assessed as conversion of [3H]L-arginine to [3H]L-citrulline incubated for 15 mins prior to substrate addition measured after 45 mins by liquid scintillation counting
Chain of Nitric oxide synthase 1 (Homo sapiens, UniProt P29475) (P29475 whole entry): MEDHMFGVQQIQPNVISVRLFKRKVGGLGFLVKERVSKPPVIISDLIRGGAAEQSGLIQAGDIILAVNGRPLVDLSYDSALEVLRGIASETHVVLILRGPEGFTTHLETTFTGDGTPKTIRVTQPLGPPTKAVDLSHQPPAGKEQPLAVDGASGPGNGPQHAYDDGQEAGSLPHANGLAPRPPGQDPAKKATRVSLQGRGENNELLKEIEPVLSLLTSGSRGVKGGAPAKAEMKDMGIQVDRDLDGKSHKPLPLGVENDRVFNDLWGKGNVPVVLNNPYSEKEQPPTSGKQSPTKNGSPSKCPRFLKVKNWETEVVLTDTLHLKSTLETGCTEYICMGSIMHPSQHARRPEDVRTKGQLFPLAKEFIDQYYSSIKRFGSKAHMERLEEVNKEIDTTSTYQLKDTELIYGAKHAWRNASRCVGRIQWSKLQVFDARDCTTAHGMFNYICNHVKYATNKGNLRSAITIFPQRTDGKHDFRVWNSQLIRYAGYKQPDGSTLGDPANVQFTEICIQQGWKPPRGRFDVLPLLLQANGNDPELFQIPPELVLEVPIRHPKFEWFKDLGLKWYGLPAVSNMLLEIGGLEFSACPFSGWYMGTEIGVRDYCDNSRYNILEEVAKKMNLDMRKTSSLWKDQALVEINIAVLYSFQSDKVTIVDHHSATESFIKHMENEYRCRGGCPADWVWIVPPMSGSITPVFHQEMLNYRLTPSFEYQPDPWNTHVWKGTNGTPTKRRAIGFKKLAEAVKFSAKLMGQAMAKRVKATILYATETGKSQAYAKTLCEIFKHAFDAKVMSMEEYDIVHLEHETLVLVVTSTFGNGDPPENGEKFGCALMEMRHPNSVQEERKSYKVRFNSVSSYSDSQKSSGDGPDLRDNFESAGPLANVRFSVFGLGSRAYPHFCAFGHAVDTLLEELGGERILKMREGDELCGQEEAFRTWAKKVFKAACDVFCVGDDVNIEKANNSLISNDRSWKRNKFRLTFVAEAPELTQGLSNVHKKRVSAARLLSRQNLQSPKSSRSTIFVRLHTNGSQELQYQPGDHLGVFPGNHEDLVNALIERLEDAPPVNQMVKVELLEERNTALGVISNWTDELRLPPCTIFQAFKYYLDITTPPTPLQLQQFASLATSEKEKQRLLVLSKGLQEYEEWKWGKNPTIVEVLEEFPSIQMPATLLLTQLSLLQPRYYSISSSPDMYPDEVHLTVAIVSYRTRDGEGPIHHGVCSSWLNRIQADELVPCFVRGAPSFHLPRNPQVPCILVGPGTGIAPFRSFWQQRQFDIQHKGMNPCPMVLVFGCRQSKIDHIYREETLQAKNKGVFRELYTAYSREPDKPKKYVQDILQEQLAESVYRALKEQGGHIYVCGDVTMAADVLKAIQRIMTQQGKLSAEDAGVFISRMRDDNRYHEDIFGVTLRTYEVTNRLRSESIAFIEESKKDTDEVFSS

[4] = test system: Rattus norvegicus; experiment: Analgesic activity in rat Chung model of neuropathic pain assessed as partial reversal of thermal hyperalgesia at 30 mg/kg, ip measured after 30 mins; conditions: route intraperitoneal
[5] = biological target: Nitric oxide synthase 1 (Rattus norvegicus, UniProt P29476); experiment: Inhibition of rat recombinant nNOS expressed in baculovirus infected insect Sf9 cells assessed as conversion of [3H]L-arginine to [3H]L-citrulline incubated for 15 mins prior to substrate addition measured after 45 mins by liquid scintillation counting
[6] = test system: Rattus norvegicus; experiment: Analgesic activity in rat Chung model of neuropathic pain assessed as partial reversal of thermal hyperalgesia at 30 mg/kg, ip; assay type: functional, organism-based; parameters: dose 30 mg/kg
Procedure, shortened: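 Rats anesthetized with halothane; L5 and L6 spinal nerves exposed, isolated and tightly ligated with 4-0 silk suture distal to the DRG. After surgical recovery, hyperalgesia was read as paw withdrawal latency to radiant heat applied to the paw after intraperitoneal dosing.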

[7] = biological target: Adrenergic receptor alpha-2 (Rattus norvegicus) (UniProt P22086+P19328+P22909); experiment: Displacement of [3H]RX 821002 from rat cerebral cortex alpha2 adrenergic receptor at 10 uM after 60 mins; assay type: tissue-based
Procedure, shortened: (§1)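 Single-concentration (10 μM) radioligand binding screen. Specific binding = total minus nonspecific binding, with nonspecific binding taken in excess unlabeled ligand. Results were given as percent inhibition of control specific binding.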

[8] = biological target: Nitric oxide synthase 3 (Rattus norvegicus, UniProt Q62600); experiment: Inhibition of rat recombinant eNOS expressed in baculovirus infected insect Sf9 cells assessed as conversion of [3H]L-arginine to [3H]L-citrulline incubated for 15 mins prior to substrate addition measured after 45 mins by liquid scintillation counting
[9] = organism: Rattus norvegicus; experiment: Displacement of [3H]DTG from rat cerebral cortex sigma receptor at 10 uM after 120 mins; assay type: tissue-based; procedure, shortened: as §1
[10] = biological target: 5-hydroxytryptamine receptor 1B (Rattus norvegicus) (UniProt P28564); experiment: Displacement of [125I]CYP from rat cerebral cortex 5HT1B receptor at 10 uM after 120 mins in the presence of (-)propranolol; assay type: tissue-based; procedure, shortened: as §1
[11] = biological target: Mu-type opioid receptor (Homo sapiens) (UniProt P35372); experiment: Displacement of [3H]DAMGO from human recombinant mu opioid receptor expressed in HEK 293 cells at 10 uM after 120 mins; assay type: cell-based; conditions: HEK293; procedure, shortened: as §1
[12] = Cardiotoxicity in human arteries assessed as inhibition of acetylcholine-mediated vasorelaxation at 100 uM pretreated with U46619 prior to Ach challenge measured after 50 mins in presence of L-arginine; assay type: toxicity, tissue-based, Artery
[13] = biological target: T2, Sodium-dependent noradrenaline transporter (Homo sapiens, UniProt P23975); experiment: Displacement of [3H]nisoxetine from human recombinant norepinephrine transporter expressed in CHO cells at 10 uM after 120 mins; assay type: cell-based; procedure, shortened: as §1
T2 sequence (P23975 whole entry): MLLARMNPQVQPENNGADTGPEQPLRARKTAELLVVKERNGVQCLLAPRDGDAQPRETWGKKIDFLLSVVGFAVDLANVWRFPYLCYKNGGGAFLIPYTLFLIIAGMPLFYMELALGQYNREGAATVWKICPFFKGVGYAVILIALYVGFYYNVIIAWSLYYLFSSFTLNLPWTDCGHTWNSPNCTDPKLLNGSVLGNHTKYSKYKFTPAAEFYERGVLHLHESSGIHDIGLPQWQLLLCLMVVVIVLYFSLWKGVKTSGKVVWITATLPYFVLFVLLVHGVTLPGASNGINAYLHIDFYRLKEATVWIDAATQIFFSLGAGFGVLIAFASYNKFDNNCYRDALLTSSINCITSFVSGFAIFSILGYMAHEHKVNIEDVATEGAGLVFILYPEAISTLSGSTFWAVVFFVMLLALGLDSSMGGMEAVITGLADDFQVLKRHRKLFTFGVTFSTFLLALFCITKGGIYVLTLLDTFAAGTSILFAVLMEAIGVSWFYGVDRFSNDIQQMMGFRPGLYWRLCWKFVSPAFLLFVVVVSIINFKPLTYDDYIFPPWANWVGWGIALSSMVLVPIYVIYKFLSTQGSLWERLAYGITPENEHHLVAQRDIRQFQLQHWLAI

[14] = biological target: Muscarinic acetylcholine receptor M5 (Homo sapiens) (UniProt P08912); experiment: Displacement of [3H]4-DAMP from human recombinant muscarinic M5 receptor expressed in CHO cells at 10 uM after 60 mins; assay type: cell-based; procedure, shortened: as §1
[15] = biological target: Muscarinic acetylcholine receptor M1 (Homo sapiens) (UniProt P11229); experiment: Displacement of [3H]pirenzepine from human recombinant muscarinic M1 receptor expressed in CHO cells at 10 uM after 60 mins; assay type: cell-based; procedure, shortened: as §1
[16] = biological target: Muscarinic acetylcholine receptor M3 (Homo sapiens) (UniProt P20309); experiment: Displacement of [3H]4-DAMP from human recombinant muscarinic M3 receptor expressed in CHO cells at 10 uM after 60 mins; assay type: cell-based; procedure, shortened: as §1
Chain of Muscarinic acetylcholine receptor M3 (Homo sapiens) (P20309 whole entry, looked up): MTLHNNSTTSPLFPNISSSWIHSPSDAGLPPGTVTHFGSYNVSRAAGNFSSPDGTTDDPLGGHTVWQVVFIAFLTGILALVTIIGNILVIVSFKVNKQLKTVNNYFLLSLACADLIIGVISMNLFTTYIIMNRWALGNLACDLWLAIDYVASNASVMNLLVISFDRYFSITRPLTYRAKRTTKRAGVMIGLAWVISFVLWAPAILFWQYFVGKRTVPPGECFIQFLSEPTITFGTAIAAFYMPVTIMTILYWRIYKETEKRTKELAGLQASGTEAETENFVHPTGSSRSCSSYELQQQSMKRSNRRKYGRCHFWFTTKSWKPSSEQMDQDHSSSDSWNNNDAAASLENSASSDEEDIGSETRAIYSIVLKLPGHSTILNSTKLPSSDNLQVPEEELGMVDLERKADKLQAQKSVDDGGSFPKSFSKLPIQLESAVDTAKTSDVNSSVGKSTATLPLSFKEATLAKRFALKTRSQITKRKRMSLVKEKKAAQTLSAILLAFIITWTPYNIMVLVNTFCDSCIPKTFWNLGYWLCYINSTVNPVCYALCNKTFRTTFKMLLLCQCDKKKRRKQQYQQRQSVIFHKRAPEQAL

[17] = biological target: 5-hydroxytryptamine receptor 5A (Homo sapiens) (UniProt P47898); experiment: Displacement of [3H]LSD from human recombinant 5-HT5a receptor expressed in HEK293 cells at 10 uM after 120 mins; assay type: cell-based; procedure, shortened: as §1
[18] = biological target: Muscarinic acetylcholine receptor M4 (Homo sapiens) (UniProt P08173); experiment: Displacement of [3H]4-DAMP from human recombinant muscarinic M4 receptor expressed in CHO cells at 10 uM after 60 mins; assay type: cell-based; procedure, shortened: as §1
[19] = biological target: T2, Sodium-dependent noradrenaline transporter; experiment: Displacement of [3H]nisoxetine from human recombinant norepinephrine transporter expressed in CHO cells after 120 mins; assay type: cell-based
[20] = biological target: Muscarinic acetylcholine receptor M2 (Homo sapiens) (UniProt P08172); experiment: Displacement of [3H]AF-DX 384 from human recombinant muscarinic M2 receptor expressed in CHO cells at 10 uM after 60 mins; assay type: cell-based; procedure, shortened: as §1
Chain of Muscarinic acetylcholine receptor M2 (Homo sapiens) (P08172 whole entry): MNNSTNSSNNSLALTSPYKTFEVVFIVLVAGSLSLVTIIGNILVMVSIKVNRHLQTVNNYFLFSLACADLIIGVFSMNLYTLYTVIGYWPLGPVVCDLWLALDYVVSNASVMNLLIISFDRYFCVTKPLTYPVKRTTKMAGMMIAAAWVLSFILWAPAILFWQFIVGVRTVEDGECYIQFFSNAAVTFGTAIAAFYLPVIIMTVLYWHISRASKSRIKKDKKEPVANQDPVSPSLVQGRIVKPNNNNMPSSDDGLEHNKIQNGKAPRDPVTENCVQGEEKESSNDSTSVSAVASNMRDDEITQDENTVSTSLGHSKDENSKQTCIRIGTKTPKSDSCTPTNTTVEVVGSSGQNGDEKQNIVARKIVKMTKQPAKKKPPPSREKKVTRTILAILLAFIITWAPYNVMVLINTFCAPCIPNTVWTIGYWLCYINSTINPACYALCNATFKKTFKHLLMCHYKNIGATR

[21] = Cardiotoxicity in human arteries assessed as inhibition of acetylcholine-mediated vasorelaxation at 100 uM pretreated with U46619 prior to Ach challenge measured after 50 mins; assay type: toxicity, tissue-based, Artery
Procedure, shortened: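 Human resistance artery rings (~2 mm) were wire-mounted in a myograph in Krebs-bicarbonate PSS gassed with 95% O2/5% CO2 at 37 °C, and isometric tension was recorded. After ≥30 min equilibration, rings received three KPSS (62.5 mM) challenges. Endothelial integrity was checked with U46619 (1 × 10⁻⁷ M) then ACh. Compound was added for 50 min without L-arginine, then rings were submaximally precontracted with U46619 before cumulative ACh (1 × 10⁻¹⁰ to 1 × 10⁻⁵ M).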

[22] = biological target: Nitric oxide synthase, inducible (Rattus norvegicus, UniProt Q06518); experiment: Inhibition of rat recombinant iNOS expressed in baculovirus infected insect Sf9 cells assessed as conversion of [3H]L-arginine to [3H]L-citrulline incubated for 15 mins prior to substrate addition measured after 45 mins by liquid scintillation counting
[23] = biological target: Kappa-type opioid receptor (Rattus norvegicus) (UniProt P34975); experiment: Displacement of [3H]U 69593 from rat recombinant kappa opioid receptor expressed in CHO cells at 10 uM after 60 mins; assay type: cell-based; procedure, shortened: as §1
Chain of Kappa-type opioid receptor (Rattus norvegicus) (P34975 whole entry): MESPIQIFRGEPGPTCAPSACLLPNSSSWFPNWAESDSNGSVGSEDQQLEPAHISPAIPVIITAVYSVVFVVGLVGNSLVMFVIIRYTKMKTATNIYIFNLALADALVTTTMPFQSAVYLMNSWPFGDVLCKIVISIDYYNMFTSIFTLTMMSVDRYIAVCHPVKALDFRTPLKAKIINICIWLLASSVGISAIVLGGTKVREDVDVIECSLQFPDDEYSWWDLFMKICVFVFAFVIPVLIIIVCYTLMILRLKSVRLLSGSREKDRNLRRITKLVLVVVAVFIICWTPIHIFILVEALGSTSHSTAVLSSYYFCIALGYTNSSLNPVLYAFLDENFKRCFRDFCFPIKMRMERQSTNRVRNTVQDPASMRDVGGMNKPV

[24] = biological target: Nitric oxide sythases; iNOS & nNOS (Homo sapiens) (UniProt P29475+P35228); experiment: Selectivity ratio of IC50 for human recombinant iNOS to IC50 for human recombinant nNOS
Chain of Nitric oxide sythases; iNOS & nNOS (Homo sapiens) (P29475 whole entry, looked up): as the sequence (P29475 whole entry) above
Chain of Nitric oxide sythases; iNOS & nNOS (Homo sapiens) (P35228 whole entry, looked up): as the sequence (P35228 whole entry) above

[25] = organism: Homo sapiens; experiment: Selectivity ratio of IC50 for human recombinant eNOS to IC50 for human recombinant nNOS
[26] = biological target: Voltage-gated inwardly rectifying potassium channel KCNH2 (Homo sapiens, UniProt Q12809); experiment: Inhibition of human Erg expressed in HEK293 cells by patch clamp assay

SMILES	IC50 [1] [µM]	IC50 [2] [µM]	IC50 [3] [µM]	Ratio IC50 [24]	Ratio IC50 [25]	other results
NC(=Nc1ccc2c(c1)N(C1CCNCC1)CC2)c1cccs1	99	2.39	0.54	–	–	–
CN[C@H]1CC[C@@H](N2CCc3ccc(NC(=N)c4cccs4)cc32)CC1	195	83	0.37	–	–	MPE [4]: 66%; IC50 [5]: 1.93 µM; Activity [6]: Active; inhibition [7]: 58%; IC50 [8]: 4.16 µM; inhibition [9]: 72%; inhibition [10]: 60%; inhibition [11]: 52%; Activity [12]: Not Active; inhibition [13]: 86%; inhibition [14]: 90%; inhibition [15]: 80%; inhibition [16]: 85%; inhibition [17]: 59%; inhibition [18]: 95%; IC50 [19]: 4.4 µM; inhibition [20]: 80%; Activity [21]: Not Active; IC50 [22]: 2.34 µM; inhibition [23]: 69%
N=C(Nc1ccc2c(c1)N(CCN1CC[C@@H](O)C1)CC2)c1cccs1	–	–	–	62	71	–
CN[C@H]1CC[C@H](N2CCc3ccc(NC(=N)c4cccs4)cc32)CC1	237	189	2.12	–	–	–
CN1CCC[C@H]1CCN1CCCc2cc(NC(=N)c3cccs3)ccc21	–	–	–	–	–	Activity [12]: Active; IC50 [26]: 4.7 µM; Activity [21]: Active
N=C(Nc1ccc2c(c1)N(C1CCNC1)CC2)c1cccs1 (racemic)	7.17	8.94	0.18	50	40	–
N=C(Nc1ccc2c(c1)N(C1CCNCC1)CC2)c1cccs1	–	–	–	4	183	–
NC(=Nc1ccc2c(c1)N(C1CCCCC1)CC2)c1cccs1	109	> 100	4.07	–	–	–
N=C(Nc1ccc2c(c1)N(C1CCSCC1)CC2)c1cccs1	–	–	–	0.5	10	–

The next lines start with results.

IC50 [1] [µM]	IC50 [2] [µM]	IC50 [3] [µM]	Ratio IC50 [24]	Ratio IC50 [25]	SMILES	other results
7.12	6.79	0.11	–	–	NC(=Nc1ccc2c(c1)N(CCN1CC[C@@H](O)C1)CC2)c1cccs1	–
243	481	18.8	26	13	N=C(Nc1cc2c(cc1F)CCN2C1CCNCC1)c1cccs1	–
231	522	5.75	91	41	CN[C@H]1CC[C@H](N2CCc3cc(F)c(NC(=N)c4cccs4)cc32)CC1	–
220	897	5.82	154	38	CN[C@H]1CC[C@@H](N2CCc3cc(F)c(NC(=N)c4cccs4)cc32)CC1	–
3.36	3.41	0.07	–	–	NC(=Nc1ccc2c(c1)N(CCNCCO)CC2)c1cccs1	–
–	–	–	–	27	N=C(Nc1ccc2c(c1)N(C1CCCCC1)CC2)c1cccs1	–
–	–	–	–	26	N=C(Nc1ccc2c(c1)N(C1CCOCC1)CC2)c1cccs1	–
21.5	1.12	2.07	–	–	NC(=Nc1ccc2c(c1)N(C1CCSCC1)CC2)c1cccs1	–
–	–	–	49	48	N=C(Nc1ccc2c(c1)N(CCNCCO)CC2)c1cccs1	–
84.8	> 100	3.26	–	–	NC(=Nc1ccc2c(c1)N(C1CCOCC1)CC2)c1cccs1	–
